In ChEMBL document CHEMBL1128426, “Cyclic variations of 3-quinolinecarboxamides and effects on antiherpetic activity” (1995):
≈ marks a conversion by molar mass, not a printed value. Calls of active or inactive are those of the source.

Key:
[1] = tested on: Vero; assay: The compound was tested in vitro for the highest concentration (maximum tolerated level) that showed no cellular toxicity by visualization of stained cells.; format: functional, Chlorocebus sabaeus
Outline: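 Maximum tolerated level, run alongside the HSV-2 plaque assay in Vero cells: the highest concentration showing no cellular toxicity when the stained cells were inspected visually.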

[2] = tested on: Vero; assay: In vitro anti-herpetic activity against HSV-2 plaque formation in vero cells; no activity; format: functional, cell-based; conditions: Chlorocebus sabaeus
Outline: (§1)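 HSV-2 plaque reduction in Vero cells. MIC is the lowest concentration that inhibited plaque formation by 50%. For active compounds, values are the mean of at least two experiments, SD under ±50%.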

[3] = tested on: Mus musculus; assay: The maximum tolerated dose (MTD) was defined as the highest dose of compound that did not show any signs of toxicity in mice after po administration.; format: functional
Outline: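 Oral dosing in mice within the HSV-2 infection model. MTD is the highest dose showing no overt signs of toxicity.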

[4] = tested on: Mus musculus; assay: The compound was tested in vivo for the lowest dose(minimum effective dose) at which anti-herpetic activity (HSV-2) was observed in terms of survival times of mice after po administration; no activity; format: functional, organism-based
[5] = tested on: Vero; assay: In vitro anti-herpetic activity against HSV-2 plaque formation in vero cells.; format: functional; conditions: Chlorocebus sabaeus; outline: as §1
[6] = tested on: Mus musculus; assay: The compound was tested in vivo for the lowest dose(minimum effective dose) at which anti-herpetic activity was observed in terms of survival times of mice after po administration.; format: functional; conditions: read-out: MED
Outline: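 HSV-2 infection model in mice, test agent given orally. MED is the lowest dose giving survival times statistically different from placebo, based on at least two experiments for active compounds.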

[7] = tested on: Mus musculus; assay: The compound was tested in vivo for the lowest dose(minimum effective dose) at which anti-herpetic activity was observed in terms of survival times of mice after po administration; no activity; format: functional, organism-based

| Compound | MTL [1] | MIC [2] | MTD [3] | MED [4] | MIC [5] | minimal effective dose [6] | MED [7] |
| --- | --- | --- | --- | --- | --- | --- | --- |
| CCn1cc2c(=O)n(-c3ccccc3)nc-2c2ccc(-c3ccncc3)cc21 | >100 µg/mL | inactive |  |  |  |  |  |
| CCn1cc2c(O)cnc-2c2ccc(-c3ccncc3)cc21 | 100 µg/mL | inactive |  |  |  |  |  |
| CCn1cc2c(=O)ncnc-2c2ccc(-c3ccncc3)cc21 | >100 µg/mL | inactive |  |  |  |  |  |
| CCn1cc2c(=O)onc-2c2ccc(-c3ccncc3)cc21 | >100 µg/mL |  | >400 mg/kg | inactive | 6.3 µg/mL (≈ 21.6 µM) |  |  |
| Nc1nc2c(ncn2COCCO)c(=O)[nH]1 [ACYCLOVIR] | >200 µg/mL |  | >200 mg/kg |  | 1.3 µg/mL (≈ 5.77 µM) | 12 mg/kg |  |
| CCn1c(C)c(C(N)=O)c(=O)c2ccc(-c3ccncc3)cc21 | 50 µg/mL | inactive |  |  |  |  |  |
| NC(=O)c1cn(-c2ccc(F)cc2)c2cc(-c3ccncc3)ccc2c1=O | 6.25 µg/mL |  | 50 mg/kg |  | 0.24 µg/mL (≈ 0.668 µM) | 25 mg/kg |  |
| CCn1cc2c(=O)[nH]nc-2c2ccc(-c3ccncc3)cc21 | 50 µg/mL |  | >200 mg/kg |  | 27 µg/mL (≈ 93 µM) |  | inactive |
| CCn1cc(C(N)=O)c(=O)c2ccc(-c3ccncc3)cc21 | 12.5 µg/mL |  | 50 mg/kg |  | 6.5 µg/mL (≈ 22.2 µM) | 50 mg/kg |  |
| CCn1c(C)c2c(=O)onc-2c2ccc(-c3ccncc3)cc21 | >100 µg/mL |  | >50 mg/kg |  | 2.9 µg/mL (≈ 9.5 µM) |  | inactive |
| CCn1cc2c(=O)n(C)nc-2c2ccc(-c3ccncc3)cc21 | 3.1 µg/mL | inactive |  |  |  |  |  |
